According to ChEMBL document CHEMBL1124534, “Synthesis, mechanism of action, and biological evaluation of mitosenes” (1989):
Values after ≈ are worked out from the molar mass of the structure shown.

How the values were obtained:
[1] = tested on: A204; test: In vitro antitumor activity against A204 rhabdomyosarcoma tumor cell line was determined; assay type: functional; conditions: Homo sapiens, read-out: ID50 (the source's name)
In short: (§1)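 Cell growth inhibition in vitro measured by the PIT method, with mitomycin C as positive reference.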

[2] = tested on: L1210; test: In vitro antitumor activity against L1210 lymphocytic leukemia tumor cell line was determined; assay type: functional; conditions: Mus musculus, read-out: ID50 (the source's name)
In short: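 Inhibition of L1210 leukemia colony formation in vitro, with mitomycin C as positive reference.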

[3] = tested on: Mus musculus; test: Body wieght treated/body weight untreated controls of compound (12.5 mg/kg) was evaluated in vivo for antitumor activity against MAC 16 in female NMRI mice on day 12; assay type: functional
[4] = tested on: Mus musculus; test: Body wieght treated/body weight untreated controls of compound (12.5 mg/kg) was evaluated in vivo for antitumor activity against MAC 16 in female NMRI mice on day 4; assay type: functional
[5] = tested on: Mus musculus; test: Percentage change in body weight [(day 6 - day 1)/ day 1] for antitumor activity against P388 Leukemia in CD2 mice at fractioned dose treatment of 2.5 mg/kg; assay type: functional
In short: (§2)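 Mouse P388 leukemia model. Drugs were given intraperitoneally, either as a single injection or once daily for 9 consecutive days (fractioned schedule). Outcomes were median survival time in days, %T/C, and % body weight change.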

[6] = tested on: Mus musculus; test: Percentage change in body weight [(day 6 - day 1)/ day 1] for antitumor activity against P388 Leukemia in CD2 mice at fractioned dose treatment of 8 mg/Kg; assay type: functional; conditions: in the assay text read “single dose treatment” for “fractioned dose treatment”; in short: as §2
[7] = tested on: Mus musculus; test: Mean relative body weight change of treated / mean relative body weight change of control when compound (6 mg/kg/day) administered to inhibit growth of human tumor xenograft GXF 97 was reported at day 21 in nude mice; assay type: functional
In short: (§3)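 GXF 97 xenograft grown subcutaneously in nude mice for 24 days, then randomized; ip dosing began 1 day later, given on days 1-4, with 4-5 mice per group. Read-out is mean relative body weight change of treated divided by mean relative body weight change of controls, in %.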

[8] = tested on: Mus musculus; test: Percent change in body weight [(day 6 - day 1)/ day 1] when P388 Leukemic CD2 mice were treated with a compound (6 mg/kg); assay type: functional
[9] = tested on: Mus musculus; test: Percentage change in body weight [(day 6 - day 1)/ day 1] for antitumor activity against P388 Leukemia in CD2 mice at fractioned dose treatment of 1.5 mg/Kg; assay type: functional; in short: as §2
[10] = tested on: Mus musculus; test: Mean relative body weight change of treated / mean relative body weight change of control when compound (6 mg/kg/day) administered to inhibit growth of human tumor xenograft GXF 97 was reported at day 28 in nude mice; assay type: functional; in short: as §3
[11] = tested on: Mus musculus; test: Mean relative body weight change of treated / mean relative body weight change of control when compound (6 mg/kg/day) administered to inhibit growth of human tumor xenograft GXF 97 was reported at day 14 in nude mice; assay type: functional; in short: as §3
[12] = tested on: Mus musculus; test: Median survival time in days for antitumor activity against P388 Leukemia in CD2 mice at a single dose treatment of 6 mg/kg; assay type: functional
In short: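 P388 leukemia-bearing mice were given one intraperitoneal injection. The read-out was median survival time in days, reported alongside %T/C and % body weight change.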

[13] = tested on: Mus musculus; test: Median survival time in days for antitumor activity against P388 Leukemia in CD2 mice at fractioned dose treatment of 1.5 mg/Kg; assay type: functional
In short: (§4)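 P388 leukemia-bearing mice were dosed intraperitoneally once daily for 9 consecutive days (fractioned schedule). The read-out was median survival time in days, reported alongside %T/C and % body weight change.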

[14] = tested on: Mus musculus; test: Median survival time in days for antitumor activity against P388 Leukemia in CD2 mice at fractioned dose treatment of 2.5 mg/kg; assay type: functional; in short: as §4
[15] = tested on: Mus musculus; test: Percent inhibition of compound (10 mg/Kg) was evaluated in vivo for antitumor activity against MAC 13 in female NMRI mice on day 2; assay type: functional
In short: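 MAC 13 in female NMRI mice. Drugs were given in arachis oil BP by ip route on day 2 or day 29. % inhibition was derived from treated/untreated control tumor weight (volume); a negative value indicates stimulation.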

[16] = tested on: Mus musculus; test: Percent T/C ([…]) for antitumor activity against P388 Leukemia in CD2 mice at a single dose treatment of 6 mg/kg; assay type: functional
In short: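 P388 leukemia mice given a single intraperitoneal injection. Median survival time (days) and body weight change were recorded. %T/C was derived from the survival of treated versus control mice.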

[17] = tested on: Mus musculus; test: Percent T/C ([…]) for antitumor activity against P388 Leukemia in CD2 mice at fractioned dose treatment of 1.5 mg/Kg; assay type: functional; in short: as §2
[18] = tested on: Mus musculus; test: Percent T/C ([…]) for antitumor activity against P388 Leukemia in CD2 mice at fractioned dose treatment of 2.5 mg/kg; assay type: functional; in short: as §2
[19] = tested on: Mus musculus; test: Percent T/C ([…]) for antitumor activity against P388 Leukemia in CD2 mice at fractioned dose treatment of 8 mg/Kg; assay type: functional; conditions: in the assay text read “single dose” for “fractioned dose”; in short: as §2
[20] = tested on: Mus musculus; test: Ability of intraperitoneally administered compound (6 mg/kg/day) to inhibit growth of human tumor xenograft GXF 97 was assessed on day 14 in nude mice; assay type: functional
In short: (§5)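 GXF 97 human gastric xenograft grown subcutaneously in nude mice for 24 days, then randomized; dosing began 1 day later as ip injections on days 1-4. Groups had 4-5 mice. Tumor length and width were measured. %T/C = median relative tumor size of treated / median relative tumor size of controls.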

[21] = tested on: Mus musculus; test: Ability of intraperitoneally administered compound (6 mg/kg/day) to inhibit growth of human tumor xenograft GXF 97 was assessed on day 21 in nude mice; assay type: functional; in short: as §5
[22] = tested on: Mus musculus; test: Ability of intraperitoneally administered compound (6 mg/kg/day) to inhibit growth of human tumor xenograft GXF 97 was assessed on day 28 in nude mice; assay type: functional; in short: as §5
[23] = tested on: Mus musculus; test: Relative tumor size on day 28 was reported when compound (6 mg/kg/day) administered to inhibit growth of human tumor xenograft GXF 97 in nude mice; assay type: functional
In short: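 GXF 97 human gastric xenograft grown subcutaneously in nude mice for 24 days, then mice randomized; treatment began 1 day later. Fractioned ip injections on days 1-4, or single iv injection on day 1; 4-5 mice per group. Tumor size from length and width; relative tumor size (% of controls) read at day 28.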

[24] = tested on: Mus musculus; test: Compound ((12.5 mg/Kg) was evaluated in vivo for antitumor activity against MAC 16 in female NMRI mice on day 4 and ratio of tumor weight of treated to that of control was determined; assay type: functional
[25] = tested on: Mus musculus; test: Compound (12.5 mg/Kg) was evaluated in vivo for antitumor activity against MAC 16 in female NMRI mice on day 12 and ratio of tumor weight of treated to that of control was determined; assay type: functional
[26] = tested on: WiDr; test: In vitro antitumor activity against WiDr colon carcinoma tumor cell line was determined; assay type: functional; conditions: Homo sapiens, read-out: ID50 (the source's name); in short: as §1
[27] = tested on: Mus musculus; test: Median survival time in days for antitumor activity against P388 Leukemia in CD2 mice at single dose treatment of 8 mg/Kg
[28] = tested on: Mus musculus; test: Compound (10 mg/Kg) was evaluated in vivo for antitumor activity against MAC 13 in female NMRI mice on day 2 and ratio of tumor weight of treated to that of control was determined

Q: For `COC1=C(C)C(=O)c2c(c(COC(C)=O)c3n2CCC3OC(C)=O)C1=O` (stereo not drawn), which IC50 [1] is on record?
A: 0.001 µg/mL (≈ 0.00277 µM)

Q: What about the IC50 [2] of the same compound?
A: 0.14 µg/mL (≈ 0.387 µM)

Q: What about the BW [3] of the same compound?
A: 78%

Q: What about the BW [4] of the same compound?
A: 105%

Q: And the BWC [5]?
A: 2%

Q: What about the BWC [6] of the same compound?
A: -7.1%

Q: What about the BWC [7] of the same compound?
A: 73.5%

Q: What about the BWC [8] of the same compound?
A: -4.7%

Q: And the BWC [9]?
A: 8.3%

Q: And the BWC [10]?
A: 74.1%

Q: And the BWC [11]?
A: 71%

Q: What about the MST [12] of the same compound?
A: 13 days

Q: And the MST [13]?
A: 15.5 days

Q: And the MST [14]?
A: 16.5 days

Q: What about the I [15] of the same compound?
A: 27%

Q: What about the T/C [16] of the same compound?
A: 118%

Q: What about the T/C [17] of the same compound?
A: 141%

Q: And the T/C [18]?
A: 150%

Q: And the T/C [19]?
A: 82%

Q: And the T/C [20]?
A: 16.8%

Q: And the T/C [21]?
A: 5.9%

Q: And the T/C [22]?
A: 3.9%

Q: And the “Relative TS” value [23]?
A: 26.2%

Q: And the T/C [24]?
A: 102%

Q: And the T/C [25]?
A: 120%

Q: And the IC50 [26]?
A: 0.01 µg/mL (≈ 0.0277 µM)

Q: What about the MST [27] of the same compound?
A: 9 days

Q: What about the T/C [28] of the same compound?
A: 73%
